Shown are actives, neighbours in structure and some others; about 4.7% of the full set was active somewhere.
RGS4 inh – inhibitors of human RGS4 | 310,000 tested, 0.45% active | P49798 | HEK293 M3R/RGS4 inducible, Fluo-4 calcium flux; stronger effect = higher value; triggered by carbachol at its EC20 | B-score at 10 µM;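 active = B-score, a plate-corrected calcium signal, over three deviations above library mean, with baseline fluorescence within five deviations of library mean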;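 also: RGS4 expression induced by doxycycline in cells with stable M3 receptor; B-score is computed from the integrated fluorescence ratio over baseline after carbachol; higher B-score means a larger calcium signal and so more RGS4 inhibition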
MrgX1 antagonist – human MrgX1 receptor antagonism, primary screen. Q96LB2. MRGX1-HEK293 calcium flux, Fluo-4, BAM8-22 antagonism; stronger effect = lower value. B-score at 10 µM. 310,000 tested, 1.3% active;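 active = calcium-response B-score plate-corrected more than 3 library SD below zero, starting fluorescence within 5 deviations, no agonist response on first addition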;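 also: peak minus trough fluorescence over baseline after final BAM8-22 challenge near maximal dose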
RGS4 pot – RGS4 potentiation or activation; B-score at 10 µM; 310,000 tested, 0.92% active; HEK293 M3R/inducible RGS4, carbachol calcium flux Fluo4; stronger effect = lower value; AID 463111;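 active = B-score of the integrated calcium signal more than 4 SD below the library mean, with starting fluorescence not abnormally high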;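 also: negative B-score means reduced calcium response which marks RGS4 activation or potentiation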
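System – HEK293 FlpIn-TREx cells, stable M3R, doxycycline-inducible RGS4 · Reagent – ECmax carbachol challenge · Times – compound preincubation 20 min at room temperature before agonist · Technique – Fluo4 fluorescence kinetic imaging of calcium · Measure – B score of integrated Fluo4 ratio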
MrgX1 PAM – allosterically activates human MrgX1 receptor signaling; Q96LB2; MrgX1-HEK293, Fluo-4 calcium flux, FDSS; stronger effect = higher value; B-score at 10 µM; 310,000 tested, 0.63% active;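 active = plate-corrected calcium response at least 3 library SD above typical, normal starting fluorescence, not activating the receptor alone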;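 also: compound read alongside a low EC10 to EC30 dose of BAM8-22 agonist; peak minus trough fluorescence over baseline measured at the second addition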
MrgX1 ag – human MrgX1 receptor agonism, primary screen. B-score at 10 µM. MrgX1-HEK293 cells, Fluo-4 calcium fluorescence, agonist mode; stronger effect = higher value. AID 588627. 310,000 tested, 0.44% active. Q96LB2;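 active = calcium response B-score plate-corrected fluorescence ratio at least 3 library SD, with starting fluorescence B-score inside 5 SD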
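System – MrgX1-expressing HEK293 cells · Incubation – cells plated overnight, dye loaded 0.5 h 37 °C, 0.5 h room temperature · Technique – kinetic Fluo-4 NW fluorescence of intracellular calcium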
KCC2 mod – modulators of human KCC2 chloride dependent transport. KCC2 cells, thallium flux FluoZin-2 fluorescence. B-score of Tl+ flux slope (higher = more flux/activation; lower = inhibition) at 10 µM. 190,000 tested, 2.2% active. Q9H2X9;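 active = thallium flux slope and its plate-corrected score both differing from the plate sample mean at a set confidence after two filtering rounds, in either direction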;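 also: slope of fluorescence scaled to starting intensity during 10 to 20 s after thallium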
Target sequence (Q9H2X9 whole entry, looked up): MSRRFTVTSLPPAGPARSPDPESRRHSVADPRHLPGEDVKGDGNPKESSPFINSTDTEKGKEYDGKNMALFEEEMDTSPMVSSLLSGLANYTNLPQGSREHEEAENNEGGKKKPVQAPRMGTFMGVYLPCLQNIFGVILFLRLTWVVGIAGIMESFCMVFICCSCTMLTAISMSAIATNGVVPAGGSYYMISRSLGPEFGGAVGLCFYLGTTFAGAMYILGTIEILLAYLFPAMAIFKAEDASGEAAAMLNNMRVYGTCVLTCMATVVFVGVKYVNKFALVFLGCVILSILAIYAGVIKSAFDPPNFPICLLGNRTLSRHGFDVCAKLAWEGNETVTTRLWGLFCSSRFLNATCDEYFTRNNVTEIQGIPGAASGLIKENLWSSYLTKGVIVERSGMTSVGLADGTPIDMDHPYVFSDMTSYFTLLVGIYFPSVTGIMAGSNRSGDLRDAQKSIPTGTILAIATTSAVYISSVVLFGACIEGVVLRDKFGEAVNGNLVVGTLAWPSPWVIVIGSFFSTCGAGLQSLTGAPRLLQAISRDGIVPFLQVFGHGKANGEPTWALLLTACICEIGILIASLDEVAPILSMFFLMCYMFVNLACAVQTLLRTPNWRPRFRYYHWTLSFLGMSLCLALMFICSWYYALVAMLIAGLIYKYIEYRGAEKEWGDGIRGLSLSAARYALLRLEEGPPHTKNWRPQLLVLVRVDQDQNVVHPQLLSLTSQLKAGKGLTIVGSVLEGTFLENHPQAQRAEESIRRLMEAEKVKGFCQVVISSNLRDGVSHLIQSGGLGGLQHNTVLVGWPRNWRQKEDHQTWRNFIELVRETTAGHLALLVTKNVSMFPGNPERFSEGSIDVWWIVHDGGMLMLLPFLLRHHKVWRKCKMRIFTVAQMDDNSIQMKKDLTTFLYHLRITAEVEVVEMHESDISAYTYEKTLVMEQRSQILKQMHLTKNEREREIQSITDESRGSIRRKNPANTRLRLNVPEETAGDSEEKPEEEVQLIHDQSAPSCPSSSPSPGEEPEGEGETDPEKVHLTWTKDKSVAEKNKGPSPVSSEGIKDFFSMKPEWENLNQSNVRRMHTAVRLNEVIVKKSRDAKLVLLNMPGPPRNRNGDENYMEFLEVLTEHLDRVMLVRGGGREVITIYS
RGS4 block valid – RGS4 inhibitor validation. shares compounds with RGS4 inh. HEK293 M3R/RGS4, carbachol calcium Fluo-4 fluorescence; carbachol added at its EC20; 0 = buffer wells, 100 = carbachol control. calcium response, % at 10 µM. 1,700 tested, 65% active;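 active = duplicate-averaged calcium response above the buffer-only control mean plus 5 SD of those controls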;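 also: integrated fluorescence ratio F max minus min over baseline F0; higher response in RGS4-induced cells means RGS4 inhibition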
M3R Ca ctr – checks RGS4 inhibitor effects in non-induced HEK293 M3R cells; shares compounds with RGS4 inh; carbachol calcium Fluo-4; submaximal (EC20) carbachol stimulus; buffer wells 0%, carbachol control wells 100%; activity (percent), % at 10 µM; 1,900 tested, 20% active; call rule not given here;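 also: RGS4 induction absent so cells express M3R without RGS4; higher means more calcium signal and flags a non-specific hit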
RGS4 inh ctr2 – second RGS4 inhibitor counter-screen in uninduced cells lacking carbachol; 1,900 tested, 22% active; HEK293 M3R/RGS4 non-induced, Fluo-4 calcium, no carbachol; normalised: buffer wells 0%, carbachol wells 100%; calcium response (agonist-mode artifact), % at 10 µM; shares compounds with RGS4 inh; AID 493001;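 active = duplicate-averaged calcium rise in uninduced cells above buffer wells' mean plus 5 SD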
An asterisk follows results filed as active; i = inactive; / = no result shown.

SMILES	RGS4 inh	MrgX1 antagonist	RGS4 pot	MrgX1 PAM	MrgX1 ag	KCC2 mod	RGS4 block valid	M3R Ca ctr	RGS4 inh ctr2
Cc1ccc(S(=O)(=O)NCC(C)n2cncn2)cc1C (configuration not stated)	i	i	i	i	i	/	/	/	/
c1ccc(CSc2nnc(-c3cccnc3)o2)cc1	i	i	i	i	i	-0.057	/	/	/
Cc1ccccc1NC(=O)CSc1nnc(C)c2ccccc12	i	i	i	i	i	/	/	/	/
COc1ccccc1NC(=O)C1CCCN(S(=O)(=O)c2ccc(-n3cnnn3)cc2)C1 (configuration not stated)	i	i	i	i	i	/	/	/	/
C/C(CCc1oc2c(Br)cc(Br)cc2c1-c1ccc(C)o1)=N\O	11*	i	i	i	i	1.1	i	i	i
S=C(Nc1ccccc1)Nc1nc2ccccc2n1CCOc1ccc(Cl)cc1	6.2*	i	i	i	i	3.1	16%*	34%*	i
COCC(=O)N1CCC(Oc2ccc(C(=O)N3C[C@@H]4CCC[C@H]3C4)cc2)CC1	i	/	i	/	/	/	/	/	/
Cc1cccc(N(Cc2cc3ccc(C)cc3[nH]c2=O)C(=O)c2ccco2)c1	i	i	i	i	i	0.053	/	i	i
CC(=O)NCCn1c(SCC(=O)NCC2CCCO2)nc2ccccc2c1=O (configuration not stated)	i	i	i	i	i	-0.71	/	/	/
CCOc1ccccc1N1CCN(C(=O)c2ccc3c(c2)OCO3)CC1	i	i	i	i	i	/	/	/	/
COc1ccc(C(C(=O)NC2CCCCC2)N(C(=O)c2ccco2)c2ccccc2C(C)=O)cc1 (configuration not stated)	i	i	i	i	i	/	/	/	/
CCOC(=O)/C(=C\c1cn(C)c2ccccc12)[N+](=O)[O-]	5.8*	-4.6*	i	i	i	-5.2	34%*	i	20%*
CC(=O)Nc1ccc(Nc2cc(C(C)C)nc3c(-c4ccccc4)c(C)nn23)cc1	7.2*	i	i	i	i	-0.7	41%*	60%*	i
CCOc1cccc(C2C(C(=O)c3ccc(C)o3)=C(O)C(=O)N2Cc2ccccc2)c1 (configuration not stated)	4.7*	/	i	/	/	/	16%*	i	i
O=C(NCc1ccco1)Nc1ccc2nsnc2c1	6.5*	i	i	i	i	-0.055	i	i	i
COc1ccc(CN2C(=O)/C(=C/c3ccncc3)SC2=S)cc1	11*	i	i	i	i	0.57	25%*	i	22%*
CC(C)Sc1cc(N2CCCC2)nc(-c2ccc(F)cc2)n1	9.2*	i	i	i	i	0.17	26%*	i	i
CC1=NN(c2cccc(C(=O)O)c2)C(=O)/C1=C\C=C\c1ccco1	9.8*	i	i	i	i	0.32	16%*	34%*	i
CCC(CC)CN1CCN=C1N(C)C	i	i	i	i	i	/	/	/	/
CCNC(=S)Nc1ccc(OCc2nc3ccccc3s2)cc1	i	i	i	i	i	/	/	/	/
COc1ccc(Nc2cnn(-c3nc4ccccc4s3)c(=O)c2Cl)cc1	4.7*	i	i	i	i	1.2	11%*	i	i
CC(C)C[C@H](NC(=O)[C@@H]1Cc2c([nH]c3ccccc23)C2c3ccccc3C(=O)N21)C(=O)N1CCC[C@@H]1C(=O)O (some centres not stated)	i	i	i	i	i	/	/	/	/
CCOC(=O)[C@@H]1[C@H]2COc3ccccc3[C@H]2N2C(=O)N(c3ccccc3)C(=O)[C@]12C	i	i	i	i	i	/	i	i	i
O=C1/C(=C\c2ccco2)SC(=S)N1c1ccc(O)cc1	i	i	i	i	i	-0.14	/	/	/
Cc1cnc(C(=O)OC(C)C(=O)NCc2ccccc2)cn1 (configuration not stated)	i	i	i	i	i	/	/	/	/
SMILES	RGS4 inh	MrgX1 antagonist	RGS4 pot	MrgX1 PAM	MrgX1 ag	KCC2 mod	RGS4 block valid	M3R Ca ctr	RGS4 inh ctr2
Cn1c(CO)cnc1S(=O)(=O)Cc1c(Cl)cccc1Cl	i	i	i	i	i	/	/	/	/
O=C(CCc1nnc2ccc(N3CCC4(CC3)OCCO4)nn12)N1CCCCC1	i	i	i	i	i	/	/	/	/
Cc1ccc(Cn2cccc2/C=C2/C(=N)N3C=CSC3=NC2=O)cc1	i	i	i	i	i	2.2	i	i	i
CCC(C)c1ccccc1N1CC(C(=O)NCCc2ccc(OC)c(OC)c2)CC1=O (configuration not stated)	i	i	i	i	i	/	/	/	/
CCCN(CCC)CCNC(=O)C1CCCN(S(=O)(=O)c2ccc3c(c2)oc(=O)n3C)C1 (configuration not stated)	i	i	i	i	i	1.4	/	/	/
S=C(NCC1CCCO1)N1CCN(c2cccc(Cl)c2)CC1 (configuration not stated)	i	i	i	i	i	-1.1	/	/	/
CSCCC(NS(=O)(=O)c1ccc(C)cc1)C(=O)NC1CCCCCC1 (configuration not stated)	i	i	i	i	i	/	/	i	i
Cn1c(CN2CCCCC2)nc2cc(NC(=O)c3ccc(Cl)cc3)ccc21	i	i	i	i	i	-0.18	/	/	/
CCC1CCCCN1CCNS(=O)(=O)c1ccc2c(c1)oc(=O)n2C (configuration not stated)	i	i	i	i	i	0.86	/	/	/
O=C(O)CCCN1C(=O)/C(=C/c2ccc(-c3nc4ccccc4s3)o2)SC1=S	22*	i	-9.2*	i	i	/	8.0%*	i	389%*
O=C1Nc2ccccc2C1=Nc1cccc([N+](=O)[O-])c1	i	i	i	i	i	/	/	/	/
Cc1ccc(/C=C/C(=O)c2ccccc(=O)c2O)cc1C	11*	i	i	i	i	32*	48%*	i	72%*

Source: PubChem BioAssay (several laboratories)
